Read-outs that look alike come from different tables or passages of the source.
Columns and labels:
SH-SY5Y cells = assay: Concentration screening for nontoxic concentration; assay type: cell-based, human; details: 24 h, MTT
In short: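 SH-SY5Y human neuroblastoma cells grown in DMEM with 10% heat-inactivated FCS, penicillin and streptomycin at 37 °C in 5% CO2. Plated at 0.12 × 10^6 cells/ml. Test compound from 25 mM DMSO stock, screened at 5 to 30 μM. MTT (0.5 mg/ml) for 3 h at 37 °C; formazan dissolved in 0.04 M HCl/isopropanol and read at 570 nm. Expressed as % of untreated cells.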

Aβ1–42 [1] = target: T1, Aβ1–42 (Homo sapiens, UniProt P05067); assay: TEM imaging of Aβ1–42 aggregation
T1 sequence (P05067 672-713): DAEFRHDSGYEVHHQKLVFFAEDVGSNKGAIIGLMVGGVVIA
In short: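 Aβ1–42 film dissolved by sonication in CH3CN/NaCl/NH4OH and diluted in 50 mM HEPES, pH 6.6. Mixed with test compound, with or without CuCl2, and incubated 24 h at 37 °C with gentle shaking. Sample applied to formvar/carbon Cu grids for 2 min at RT, washed with water and stained with 1% uranyl acetate for 1 min. Imaged at 200 kV, 10000–20000×.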

[2] = read-out: DPPH radical scavenging EC50, cited from earlier work
Aβ1–42 [3] = target: T1, Aβ1–42; details: cited from earlier work
[4] = Antioxidant activity, DPPH radical scavenging; details: read-out: DPPH radical scavenging EC50
In short: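 DPPH at 0.002% in methanol mixed with the test compound in methanol at five concentrations. Incubated 30 min at RT, protected from light. Absorbance read at 517 nm against a methanol blank. %AA = 100×(A_DPPH − A_sol)/A_DPPH. Run in duplicate. EC50 taken from a plot of antioxidant activity against compound concentration.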

[5] = physiological pH, CL/CM=10, CM=1 μM; cited from earlier work
Aβ1–42 [6] = target: T1, Aβ1–42; assay: Inhibition of Cu; assay type: biochemical; details: read-out: Inhibition of Aβ aggregation in the presence of copper(II)
In short: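 Aβ1–42 pretreated with HFIP, held as stock in CH3CN/Na2CO3/NaOH, then diluted to 40 μM in 0.215 M phosphate, pH 8.0. Incubated 24 h at 37 °C with or without test compound (80 μM), with CuCl2 (40 μM) for the Cu(II) condition. ThT (5 μM, glycine–NaOH pH 8.5) fluorescence read at 446/485 nm, corrected for peptide-free blanks. % inhibition taken versus no compound; mean ± SEM of duplicates from two experiments.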

O=C(NCCN1CCN(Cc2ccccc2)CC1)c1cc2ccccc2o1 [Compound 5, N-(2-(4-benzylpiperazin-1-yl)ethyl)benzofuran-2-carboxamide]
Highest nontoxic concentration (SH-SY5Y cells): 30 µM

O=C(NCC1CCN(Cc2ccccc2)CC1)c1ccc2[nH]c(-c3ccccc3O)nc2c1 [Compound 1, N-((1-benzylpiperidin-4-yl)methyl)-2-(2-hydroxyphenyl)-1H-benzo[d]imidazole-5-carboxamide]
Aβ aggregates seen by TEM (Aβ1–42 [1]; absence of copper): quite sparse | Aβ aggregates seen by TEM (Aβ1–42 [1]; presence of copper): reduction of Aβ aggregates | Highest nontoxic concentration (SH-SY5Y cells): 2.5 µM

COc1cccc2cc(C(=O)NCCN3CCN(Cc4ccccc4)CC3)oc12 [Compound 7, N-(2-(4-benzylpiperazin-1-yl)ethyl)-7-methoxybenzofuran-2-carboxamide]
Highest nontoxic concentration (SH-SY5Y cells): 30 µM

Cc1c(C)c2c(c(C)c1O)CCC(C)(C(=O)O)O2 (stereo not drawn) [Trolox]
EC50 ([2]; same experimental method): 15 µM

Nc1c2c(nc3ccccc13)CCCC2 [Tacrine, tacrine]
EC50 [2]: > 1000 µM

O=C(NCCN1CCN(Cc2ccccc2)CC1)c1ccc2[nH]c(-c3ccccc3O)nc2c1 [Compound 2, N-(2-(4-benzylpiperazin-1-yl)ethyl)-2-(2-hydroxyphenyl)-1H-benzo[d]imidazole-5-carboxamide]
Aβ aggregates seen by TEM (Aβ1–42 [3]; absence of copper): a reduction of Aβ aggregates was also observed | Aβ aggregates seen by TEM (Aβ1–42 [3]; presence of copper): reduction of Aβ aggregates | EC50 [4]: 594 ± 4 µM | Highest nontoxic concentration (SH-SY5Y cells): 5 µM | pCu [5]: 11.4

COc1cccc2cc(C(=O)NCC3CCN(Cc4ccccc4)CC3)oc12 [Compound 6, N-((1-benzylpiperidin-4-yl)methyl)-7-methoxy-benzofuran-2-carboxamide]
Highest nontoxic concentration (SH-SY5Y cells): 20 µM

O=C(NCC1CCN(Cc2ccccc2)CC1)c1cc2ccccc2o1 [Compound 4, N-((1-benzylpiperidin-4-yl)methyl)benzofuran-2-carboxamide]
Highest nontoxic concentration (SH-SY5Y cells): 30 µM

O=C(NCCN1CCN(Cc2ccccc2)CC1)c1cc2cccc(O)c2o1 [Compound 3, N-(2-(4-benzylpiperazin-1-yl)ethyl)-7-hydroxybenzofuran-2-carboxamide]
inhibition (Aβ1–42 [6]): 35.5%
